According to article PMC11234860 (Chemical Science, 2024):

Key:
[1] = molecular target: Siglec-9 (Siglec-9d1–d3-Fc) (Homo sapiens, UniProt Q9Y336); experiment: 19F T2 CPMG filtered NMR competitive displacement assay, Siglec-9; format: binding
Method in brief: (§1)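 Siglec-15 ECD (d1–d2, residues 20–263) fused to mVENUS, or Siglec-9 d1–d3 (residues 18–336) fused to human IgG1 Fc with C-terminal His6. Both transiently expressed in HEK293F and purified by Ni-NTA then SEC. Siglec-9 15 μM or Siglec-15 25 μM, with 10 equiv difluoroacetamide spy, titrated with increasing competitor equivalents. One decoupled 19F CPMG spectrum per sample (200 ms filter) at 600 MHz, 298 K, in 20 mM Tris pH 8, 300 mM NaCl, 10% D2O, with 100 μM TFA reference.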

[2] = molecular target: T1, Siglec-15 (Siglec-15d1–d2-mVENUS) (Homo sapiens, UniProt Q6ZMC9); experiment: 19F T2 CPMG filtered NMR competitive displacement assay, Siglec-15; format: binding
T1 sequence (Q6ZMC9 20-263): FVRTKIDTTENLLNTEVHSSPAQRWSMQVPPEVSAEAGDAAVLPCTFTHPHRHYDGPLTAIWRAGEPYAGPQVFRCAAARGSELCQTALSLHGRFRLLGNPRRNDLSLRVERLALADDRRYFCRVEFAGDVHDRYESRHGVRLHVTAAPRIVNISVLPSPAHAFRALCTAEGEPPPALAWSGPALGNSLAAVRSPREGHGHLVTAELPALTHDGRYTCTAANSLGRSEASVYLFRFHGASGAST
Method in brief: as §1

[3] = read-out: lower KD limit, semiquantitative, from displacement

Sequence of Siglec-9 (Siglec-9d1–d3-Fc) (Q9Y336 18-336): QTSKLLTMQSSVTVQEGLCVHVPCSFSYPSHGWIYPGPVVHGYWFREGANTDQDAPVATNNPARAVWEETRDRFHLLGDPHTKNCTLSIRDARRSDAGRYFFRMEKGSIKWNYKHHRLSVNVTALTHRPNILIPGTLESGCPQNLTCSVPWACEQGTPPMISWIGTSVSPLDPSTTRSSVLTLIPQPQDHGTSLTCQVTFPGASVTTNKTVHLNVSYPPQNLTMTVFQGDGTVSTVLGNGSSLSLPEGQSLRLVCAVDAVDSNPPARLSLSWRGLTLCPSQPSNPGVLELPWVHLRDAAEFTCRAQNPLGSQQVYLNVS

displacement of the spy molecule ([1]; 320 equivalents of competitor, Siglec-9 15 μM + 10 equiv diF α2,6SLN): 21%
Kd [1, 3]: ≥ 3 mM
displacement of the spy molecule ([2]; 300 equivalents of competitor, Siglec-15 25 μM + 10 equiv diF α2,6SLN): 22%
Kd [2, 3]: ≥ 5 mM
Substance: 6′-sialyl N-acetyl-D-lactosamine aminoethylglycoside [α2,6SLN]
